{
  "source": "ChEMBL document CHEMBL1240314",
  "about": "“Small-molecule inhibitor of p53 binding to mitochondria protects mice from gamma radiation” (2006)",
  "key": {"[1]": {"target": "Cellular tumor antigen p53 (Homo sapiens) (UniProt P04637)", "sequence (P04637 whole entry, looked up)": "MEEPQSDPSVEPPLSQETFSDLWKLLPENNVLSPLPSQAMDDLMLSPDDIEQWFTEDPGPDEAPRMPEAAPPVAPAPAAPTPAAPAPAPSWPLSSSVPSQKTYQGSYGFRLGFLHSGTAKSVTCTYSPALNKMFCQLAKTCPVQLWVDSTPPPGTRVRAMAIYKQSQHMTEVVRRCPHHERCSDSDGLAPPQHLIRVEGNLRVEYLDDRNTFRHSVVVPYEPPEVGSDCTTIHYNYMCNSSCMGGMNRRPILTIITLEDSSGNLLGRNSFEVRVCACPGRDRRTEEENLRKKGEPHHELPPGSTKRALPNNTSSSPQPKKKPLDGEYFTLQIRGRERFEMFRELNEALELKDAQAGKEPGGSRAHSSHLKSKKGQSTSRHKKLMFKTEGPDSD", "assay": "Binding affinity to p53 assessed as reduction in mitochondrial-bound p53 level at 10 uM", "summary_of_the_method": "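Cell-free reconstitution: freshly isolated HeLa or Saos-2 mitochondria (40 mg as printed) incubated 1 h at 37 °C with purified baculoviral human wild-type p53 (60 ng) plus compound in MS buffer with CaCl2; mitochondria pelleted, washed three times, p53 cosedimentation by western blot, mt-Hsp75 loading control.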"}, "[2]": {"target": "Cellular tumor antigen p53 (Homo sapiens) (UniProt P04637)", "assay": "Binding affinity to p53 transfected in human […] cells assessed as reduction in p53 bound-Bcl-xL at 15 uM after 48 hrs", "type": "cell-based", "conditions": "HEK293", "summary_of_the_method": "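293T cells cotransfected with Flag-tagged wild-type Bcl-xL or Bcl-2 plus wild-type p53 plasmid; compound 15 mM (so in the source) applied 24 h after transfection; lysates (1 mg protein) immunoprecipitated with anti-Flag M2 gel, bound p53 detected with HRP-conjugated DO-1.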"}, "NCI-H1299": {"system": "NCI-H1299", "assay": "Antiapoptotic activity against staurosporine-induced cell death in human H1299 cells assessed as cell survival at 10 uM after 24 hrs by methylene blue assay", "type": "functional, cell-based"}, "WI-38": {"system": "WI-38", "assay": "Antiapoptotic activity against TNF-alpha induced apoptosis in human WI38 cells assessed as cell survival at 0.1 uM to 10 uM after 24 hrs by methylene blue assay in presence of 0.5 ug/ml cycloheximidine", "type": "functional, cell-based"}, "Fibroblast": {"system": "Fibroblast", "assay": "Antiapoptotic activity against TNF-alpha induced apoptosis in mouse fibroblast assessed as cell survival at 0.1 uM to 10 uM by methylene blue assay in presence of 0.5 ug/ml cycloheximidine after 24 hrs", "type": "functional, cell-based"}, "[3]": {"assay": "Antiapoptotic activity against fas-induced apoptosis in mouse fibroblast assessed as cell survival at 0.1 uM to 10 uM by methylene blue assay in presence of 1 ug/ml cycloheximidine after 24 hrs", "type": "functional, cell-based"}, "[4]": {"target": "Cellular tumor antigen p53 (Homo sapiens) (UniProt P04637)", "assay": "Inhibition of p53-mediated apoptosis in human WI38 cells assessed as cell survival at 10 uM after 24 hrs by methylene blue assay", "type": "cell-based", "conditions": "WI-38"}, "[5]": {"target": "Cellular tumor antigen p53 (Homo sapiens) (UniProt P04637)", "assay": "Inhibition of p53-mediated transactivation of promoter bax in human H1299 cells at 10 uM after 48 hrs by luciferase reporter assay", "type": "cell-based"}, "[6]": {"target": "Cellular tumor antigen p53 (Homo sapiens) (UniProt P04637)", "assay": "Inhibition of p53-mediated transactivation of promoter hDM2 in human H1299 cells at 10 uM after 48 hrs by lacZ reporter assay", "type": "cell-based"}, "[7]": {"target": "Cellular tumor antigen p53 (Homo sapiens) (UniProt P04637)", "assay": "Effect on UV-induced activation of p53 in human ConA cells assessed as beta-galactosidase activity by X-gal staining", "type": "cell-based", "summary_of_the_method": "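ConA cells carrying a lacZ reporter under a p53-responsive promoter; UV 35 J m–2; β-galactosidase visualized by X-gal staining 24 h after treatment.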"}, "[8]": {"target": "Cellular tumor antigen p53 (Homo sapiens) (UniProt P04637)", "assay": "Inhibition of p53-dependent transcription of puma in UV-induced human MCF7 cells", "type": "cell-based", "summary_of_the_method": "(§1)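 Northern analysis of MCF7 cells, p53 wild-type and shRNA p53-knockdown. Induction by UV 8.5 J m–2 or Dox […]. RNA isolated 18 h after treatment; 10 µg hybridised with 32P-labelled full-length cDNA probes for Bax, Noxa or Puma. 18S rRNA used as loading control.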"}, "[9]": {"target": "Cellular tumor antigen p53 (Homo sapiens) (UniProt P04637)", "assay": "Inhibition of p53-dependent transcription of puma in human MCF7 cells", "type": "cell-based", "summary_of_the_method": "as §1"}, "[10]": {"target": "Cellular tumor antigen p53 (Homo sapiens) (UniProt P04637)", "assay": "Inhibition of p53-dependent transcription of bax in UV-stimulated human […] cells", "type": "cell-based", "summary_of_the_method": "as §1"}, "[11]": {"target": "Cellular tumor antigen p53 (Homo sapiens) (UniProt P04637)", "assay": "Inhibition of p53-dependent transcription of noxa in UV-induced human MCF7 cells", "type": "cell-based", "summary_of_the_method": "as §1"}, "[12]": {"target": "Cellular tumor antigen p53 (Homo sapiens) (UniProt P04637)", "assay": "Inhibition of p53-dependent transcription of noxa in human U2OS cells", "type": "cell-based", "summary_of_the_method": "(§2)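 Northern analysis of U2OS cells, p53 wild-type and shRNA p53-knockdown. Induction by UV 8.5 J m–2 or Dox […]. RNA isolated 18 h after treatment; 10 µg hybridised with 32P-labelled full-length cDNA probes for Bax, Noxa or Puma. 18S rRNA used as loading control.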"}, "[13]": {"target": "Cellular tumor antigen p53 (Homo sapiens) (UniProt P04637)", "assay": "Inhibition of p53-dependent transcription of noxa in doxorubicin-induced human U2OS cells", "type": "cell-based", "summary_of_the_method": "as §2"}, "[14]": {"target": "Cellular tumor antigen p53 (Homo sapiens) (UniProt P04637)", "assay": "Inhibition of p53-mediated transactivation of p21 in gamma-stimulated human SK-MEL-29 cells at 10 uM after 6 hrs"}, "Homo sapiens": {"species_on_record": "Homo sapiens", "assay": "Induction of p21 mRNA expression in human SK-MEL-29 cells", "type": "functional, cell-based", "summary_of_the_method": "(§3)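 Wild-type and p53-deficient cell pairs stimulated with 5-FU ([…] as printed) or gamma irradiation (10 or 15 Gy); p21 mRNA quantified by real-time PCR; means ± s.d., n = 3.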"}, "BJ": {"system": "BJ", "assay": "Induction of p21 mRNA expression in 5-fluorouracil-stimulated human BJ cells", "type": "functional, cell-based", "summary_of_the_method": "as §3"}, "[15]": {"target": "Cellular tumor antigen p53 (Homo sapiens) (UniProt P04637)", "assay": "Inhibition of p53 in human ConA cells assessed as effect on cell cycle distribution at 10 uM after 24 hrs", "type": "cell-based", "summary_of_the_method": "(§4)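 ConA cells given 10 µM test agent, with or without 10 Gy gamma irradiation. Cell-cycle distribution measured 24 h later.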"}, "[16]": {"target": "Cellular tumor antigen p53 (Homo sapiens) (UniProt P04637)", "assay": "Inhibition of p53 in gamma-stimulated human ConA cells assessed as effect on cell cycle distribution at 10 uM after 24 hrs", "type": "cell-based", "summary_of_the_method": "as §4"}, "MCF7 [17]": {"system": "MCF7", "assay": "Induction of Puma gene expression in human MCF7 cells", "type": "functional, cell-based", "summary_of_the_method": "(§5)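 Northern blot: 10 mg RNA (so in the source) isolated 18 h after UV (8.5 J m–2) or doxorubicin (125 mg ml–1 as printed) from MCF7 or U2OS cells and p53-knockdown (lentiviral shRNA) counterparts; hybridized with 32P-labeled full-length cDNA probes for Bax, Noxa, Puma; 18S rRNA loading control.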"}, "MCF7 [18]": {"system": "MCF7", "assay": "Induction of Noxa gene expression in UV-induced human MCF7 cells", "type": "functional, cell-based", "summary_of_the_method": "as §5"}, "MCF7 [19]": {"system": "MCF7", "assay": "Induction of Noxa gene expression in human MCF7 cells", "type": "functional, cell-based", "summary_of_the_method": "as §5"}, "MCF7 [20]": {"system": "MCF7", "assay": "Induction of Bax gene expression in human MCF7 cells", "type": "functional, cell-based", "summary_of_the_method": "as §5"}, "HEK-293T": {"system": "HEK-293T", "assay": "Antiapoptotic activity against Bax gene-induced apoptosis in human 293T cells transfected with pTZV3-CMV-Bax at 10 uM after 24 hrs", "type": "functional, cell-based", "summary_of_the_method": "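Bax delivered by transient transfection of 293T and HT1080 cells with CMV-Bax construct (Lipofectamine Plus); compound at 10 mM as printed; apoptosis scored 24 h after transfection by annexin/PI staining on FACScan.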"}, "HT-1080": {"system": "HT-1080", "assay": "Antiapoptotic activity against Bax gene-induced apoptosis in human HT1080 cells transfected with pTZV3-CMV-Bax at 10 uM after 24 hrs", "type": "functional, cell-based"}, "[21]": {"target": "Cellular tumor antigen p53 (Homo sapiens) (UniProt P04637)", "assay": "Binding affinity to p53 transfected in human Saos-2 cells harboring pLV-53 assessed as reduction of p53 protein in mitochondria at 10 uM after 48 hrs", "summary_of_the_method": "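Saos-2 cells infected with p53-expressing lentivirus; compound ([…] as printed) added 5 h after infection; mitochondrial and cytosolic fractions western blotted for p53 at 48 h post-infection, with mt-Hsp75 and β-actin as fraction loading controls.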"}, "[22]": {"target": "Cellular tumor antigen p53 (Homo sapiens) (UniProt P04637)", "assay": "Binding affinity to p53 transfected in human Saos-2 cells harboring pLV-53 assessed as cytosolic p53 concentration at 10 uM after 48 hrs", "type": "cell-based"}, "[23]": {"target": "Cellular tumor antigen p53 (Mus musculus) (UniProt P02340)", "sequence (P02340 whole entry)": "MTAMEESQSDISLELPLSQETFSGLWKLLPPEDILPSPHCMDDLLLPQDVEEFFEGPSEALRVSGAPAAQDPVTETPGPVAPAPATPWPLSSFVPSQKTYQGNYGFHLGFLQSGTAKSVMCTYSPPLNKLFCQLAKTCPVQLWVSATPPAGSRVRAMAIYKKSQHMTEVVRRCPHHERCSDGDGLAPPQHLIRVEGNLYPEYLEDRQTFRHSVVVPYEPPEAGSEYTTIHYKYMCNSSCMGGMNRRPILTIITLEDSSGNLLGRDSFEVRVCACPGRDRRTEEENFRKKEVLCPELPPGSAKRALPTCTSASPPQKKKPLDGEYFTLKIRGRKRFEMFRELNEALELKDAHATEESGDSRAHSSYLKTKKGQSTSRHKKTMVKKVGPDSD", "assay": "Binding affinity to p53 in gamma irradiated mouse thymocyte assessed as cytosolic p53 concentration at 10 uM after 2 hrs"}, "[24]": {"target": "Cellular tumor antigen p53 (Mus musculus) (UniProt P02340)", "assay": "Binding affinity to p53 in gamma irradiated mouse thymocyte assessed as cytosolic caspase 8 concentration at 10 uM after 2 hrs"}},
  "note": "Active and inactive are the calls of the source. No cut-off for these calls is given here.",
  "data": [
    {"smiles": "NS(=O)(=O)C#Cc1ccccc1", "values": [
      {"measurement": "Activity", "setting": "[1]", "result": "Active"},
      {"measurement": "Activity", "setting": "[2]", "result": "Active"},
      {"measurement": "Activity", "setting": "NCI-H1299", "result": "inactive"},
      {"measurement": "Activity", "setting": "WI-38", "result": "inactive"},
      {"measurement": "Activity", "setting": "Fibroblast", "result": "inactive"},
      {"measurement": "Activity", "setting": "[3]", "result": "inactive"},
      {"measurement": "inhibition", "setting": "[4]", "result": "Active"},
      {"measurement": "inhibition", "setting": "[5]", "result": "inactive"},
      {"measurement": "inhibition", "setting": "[6]", "result": "inactive"},
      {"measurement": "Activity", "setting": "[7]", "result": "inactive"},
      {"measurement": "inhibition", "setting": "[8]", "result": "inactive"},
      {"measurement": "inhibition", "setting": "[9]", "result": "inactive"},
      {"measurement": "inhibition", "setting": "[10]", "result": "inactive"},
      {"measurement": "inhibition", "setting": "[11]", "result": "inactive"},
      {"measurement": "inhibition", "setting": "[12]", "result": "inactive"},
      {"measurement": "inhibition", "setting": "[13]", "result": "inactive"},
      {"measurement": "inhibition", "setting": "[14]", "result": "inactive"},
      {"measurement": "Activity", "setting": "Homo sapiens", "result": "inactive"},
      {"measurement": "Activity", "setting": "BJ", "result": "inactive"},
      {"measurement": "inhibition", "setting": "[15]", "result": "inactive"},
      {"measurement": "inhibition", "setting": "[16]", "result": "inactive"},
      {"measurement": "Activity", "setting": "MCF7 [17]", "result": "inactive"},
      {"measurement": "Activity", "setting": "MCF7 [18]", "result": "inactive"},
      {"measurement": "Activity", "setting": "MCF7 [19]", "result": "inactive"},
      {"measurement": "Activity", "setting": "MCF7 [20]", "result": "inactive"},
      {"measurement": "Activity", "setting": "HEK-293T", "result": "inactive"},
      {"measurement": "Activity", "setting": "HT-1080", "result": "inactive"},
      {"measurement": "Activity", "setting": "[21]", "result": "Active"},
      {"measurement": "Activity", "setting": "[22]", "result": "inactive"},
      {"measurement": "Activity", "setting": "[23]", "result": "inactive"},
      {"measurement": "Activity", "setting": "[24]", "result": "inactive"}
    ]}
  ]
}
